The results in this text go back to ChEMBL document CHEMBL1152353, “Pyrimido[5,4-e][1,2,4]triazine-5,7(1H,6H)-dione derivatives as novel small molecule chaperone amplifiers” (Bioorg Med Chem Lett, 2009).

The source made the active and inactive calls. The rule behind the calls is not given here. Where only a bound is given, the exact number is not on record here.

The test system of data set [1] is SK-N-SH. Description: Cytoprotection against rotenone stress-induced toxicity in human SK-N-SH cells at 0.16 uM after 48 hrs by MTS assay. Type of data set: functional. Put shortly:
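SK-N-SH cells (within passage 6) seeded in DMEM with 0.1% FBS for 18 h, then fresh medium with rotenone (final 200 nM) plus compound (range from 0.019 up to 10). Incubated 48 h, viability by MTS; cytoprotection as viability increase over DMSO-plus-rotenone control.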
For orientation: Formazan colour is commonly taken as a measure of viable cells.

Data set [2] in a line: (§1) Cytotoxicity against human HeLa cells after 72 hrs by MTS assay. Type of data set: cell-based. As to conditions: HeLa cells. Summed up: (§2)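 HeLa (8000 cells/well) or SK-N-SH (14,000 cells/well) cells seeded in DMEM with 10% FBS for 18 h. Compound added at 1:200 dilution, final 0.3 to 80 µM, 0.5% v/v DMSO. Exposure 72 h, then MTS/PMS for 4 h, SDS to 1.4% w/v, absorbance at 492 nm. CC50 = concentration giving half-maximal cytotoxicity.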

For data set [3], the system named is SK-N-SH. Put plainly: Cytoprotection against rotenone stress-induced toxicity in human SK-N-SH cells assessed as increase in cell viability after 48 hrs by MTS assay relative to control. Type of data set: functional. Details: concentration or dose not given beside the values. Summed up: (§3)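 SK-N-SH neuroblastoma cells (within passage 6) seeded in DMEM with 0.1% FBS for 18 h, then fresh medium with 200 nM rotenone (final) plus compound, 0.019 to 10 µM. Incubated 48 h, then MTS viability read. Cytoprotection expressed as viability increase over the rotenone DMSO control; EC50 = concentration giving half-maximal protection. Data averaged over multiple tests.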

The nature of data set [4]: Cytotoxicity against human SK-N-SH cells after 72 hrs by MTS assay. Type of data set: cell-based. Summed up:
as §2

Data set [5] deals with SH-SY5Y. Put plainly: Cytoprotection against oxygen-glucose deprivation-induced cytotoxicity in human SH-SY5Y cells at 2.5 uM after 28 hrs by MTS assay. Type of data set: functional. Summed up: (§4)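 SH-SY5Y cells plated on collagen I-coated wells, grown 16–24 h in complete medium, washed twice in deoxygenated glucose- and serum-free medium; compound added within 1 h before OGD. Chambers flushed with 95% N₂/5% CO₂, residual O₂ <1%, held at 37 °C for 28 h. MTS viability; cytoprotection = (MTS_compound − MTS_DMSO)/MTS_DMSO × 100% versus OGD DMSO control.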

For data set [6], the system named is SH-SY5Y. Put plainly: Cytoprotection against oxygen-glucose deprivation-induced cytotoxicity in human SH-SY5Y cells at 1 uM after 28 hrs by MTS assay. Type of data set: functional. Put shortly:
as §4

The test system of data set [7] is SH-SY5Y. Put plainly: Cytoprotection against oxygen-glucose deprivation-induced cytotoxicity in human SH-SY5Y cells at 0.5 uM after 28 hrs by MTS assay. Type of data set: functional. Summed up:
as §4

In data set [8] the target is T1, Heat shock factor protein 1 (Homo sapiens) (UniProt Q00613).
T1 sequence (whole entry): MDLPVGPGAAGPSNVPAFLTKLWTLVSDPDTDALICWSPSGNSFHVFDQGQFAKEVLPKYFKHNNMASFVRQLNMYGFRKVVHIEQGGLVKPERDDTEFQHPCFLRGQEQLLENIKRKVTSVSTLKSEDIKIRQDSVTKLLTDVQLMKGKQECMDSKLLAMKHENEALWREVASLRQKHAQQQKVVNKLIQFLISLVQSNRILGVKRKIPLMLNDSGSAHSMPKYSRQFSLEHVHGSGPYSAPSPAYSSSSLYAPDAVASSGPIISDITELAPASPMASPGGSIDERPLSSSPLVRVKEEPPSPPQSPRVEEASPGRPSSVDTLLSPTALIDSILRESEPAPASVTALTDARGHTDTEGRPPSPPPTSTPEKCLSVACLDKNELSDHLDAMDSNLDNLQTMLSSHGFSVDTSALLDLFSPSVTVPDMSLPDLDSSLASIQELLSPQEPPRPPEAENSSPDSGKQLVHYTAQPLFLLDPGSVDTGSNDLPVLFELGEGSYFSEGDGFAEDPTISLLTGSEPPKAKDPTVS
Description: Amplification of HSF1 transcriptional activity in human HeLa cells assessed as granule formation pretreated for 3 hrs by immunocytochemical staining. Type of data set: cell-based. Summed up:
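HeLa cells pretreated with compound 1 h, then mild heat shock 41 °C for 2 h, no recovery; control arm pretreated 3 h at 37 °C without heat shock. Compound diluted 200-fold, 0.3 to 80 µM range.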

The subject of data set [9] is SK-N-SH. Put plainly: Cytoprotection against rotenone stress-induced toxicity in human SK-N-SH cells assessed as increase in cell survival at 0.625 after 48 hrs by MTS assay relative to control. Type of data set: functional. Put shortly: as §3
The subject of data set [10] is SK-N-SH. Put plainly: Cytoprotection against rotenone stress-induced toxicity in human SK-N-SH cells after 48 hrs by MTS assay. As to conditions: Homo sapiens, SK-N-SH, 48 h; read-out: EC50. Type of data set: functional, cell-based. Summed up:
as §3

The subject of data set [11] is HeLa. Description: Cytotoxicity against human HeLa cells at 80 uM after 72 hrs by MTS assay. Type of data set: cell-based. Summed up:
as §2

Data set [12] relates to HeLa. The description is as §1. Type of data set: cell-based. Conditions: hela, 72 h. Put shortly:
as §2

Data set [13] in a line: Therapeutic index, ratio of […]. Type of data set: cell-based. Conditions: read-out: FC.
Data set [14] is described as follows: Therapeutic index, ratio of CC50 for human SK-N-SH cells to EC50 for human SK-N-SH cells. Conditions: read-out: Ratio CC50/EC50. Type of data set: cell-based.

Regarding `CC1=C(O)C(=O)C=C2C1=CC=C1[C@@]2(C)CC[C@@]2(C)[C@@H]3C[C@](C)(C(=O)O)CC[C@]3(C)CC[C@]12C` [CELASTROL], the Activity was 24% in data set [1]; 24% in data set [3]; -22% in data set [5]; 18% in data set [6]; 8% in data set [7]. Also, the cytotoxic concentration (CC50) (commonly the concentration at which the toxic effect on the cells reaches its halfway point) at 72 h in data set [2] stood at 3 µM; in data set [4], 1.6 µM.
As for `CCCCn1nc(-c2ccc3ccccc3n2)nc2c(=O)n(C)c(=O)nc1-2`, the outcome in data set [8] was inactive. Also, the Activity in data set [9] amounted to 103%; in data set [3] it was 71%. In addition, the CC50 at 72 h in data set [2] is 9.5 µM; in data set [4], 4 µM. The EC50 (usually the concentration that produces a half-maximal response) in data set [10] was 0.29 µM.
`CCCCn1nc(-c2nc3ccccc3[nH]2)nc2c(=O)n(C)c(=O)nc1-2`: the Activity in [11] was 76%; in [12], “Not Active”; in data set [3], 59%. Also, the result in [8] was inactive. Moreover, the 50% cytotoxic concentration (CC50) at 72 h in data set [4] is 13.1 µM. In addition, the EC50 in [10] is 1.9 µM.
Take `CCn1nc(-c2ccc(C)s2)nc2c(=O)n(C)c(=O)nc1-2`: the selectivity ratio was no more than 7 in data set [13] and no more than 48 in data set [14]. Further, the result in data set [8] was inactive. Moreover, the CC50 at 72 h in data set [2] stood at 22.2 µM; in data set [4], 63.5 µM. In data set [3], the Activity was 50%. Further, the concentration for a half-maximal effect (EC50) in data set [10] was 1.33 µM.
